Shown are actives, neighbours in structure and some others; about 2.3% of the full set was active somewhere.
TROY signal inh: TROY signaling inhibition; Q293 LMP1-TROYcd NF-kB luciferase reporter, 4 h; inhibition, % at 10 µM; hit rate 0.98% among 360,000;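 active = compounds whose plate-normalised and pattern-corrected inhibition of the luciferase reporter signal at the single screening dose is 50% or more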
FN deposition inh: fibronectin deposition inhibition; hit rate 0.086% among 350,000; AH1F fibroblasts, Alexa488-fibronectin deposition fluorescence, overnight; inhibition, % at 12.6 µM;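 active = mean inhibition across replicates of 30% or more, regardless of how many single replicates reach that level; inconclusive = mean under 30% yet at least half of replicates reach 30%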;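 note: positive control wells lacked labelled fibronectin entirely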
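Measured by – fluorescence 485/525 nm · System – AH1F fibroblast monolayer, labelled fibronectin deposition · Amount – 10000 cells per well · Buffer or medium – serum-reduced DMEM (2% serum) · Doses – single dose, pinned · Also added – fluorescent fibronectin at 24 nM final · Schedule – 1 h cell attachment, overnight exposure to compound and label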
LGR2 antag: blocks bursicon-induced cAMP signaling via Drosophila LGR2; HEK293 LGR2, CRE-luciferase, bursicon-stimulated, 4 h; inhibition, % at 9.99 µM; hit rate 0.35% among 380,000; AID 720647;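 active = drop in luminescence signal, shown as inhibition above about 50% in the replicate tests, limit read from the data, passing the limit was not always enough; inconclusive = probably only some replicates passing the limit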;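 note: agonist challenge used bursicon conditioned medium at about half maximal strength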
TWEAK Fn14 block: blocks TWEAK-Fn14 interaction in a reporter cell assay; TWEAK-stimulated Fn14 reporter cells, luciferase luminescence, 8 h; inhibition, % at 10 µM; hit rate 2% among 360,000; AID 1159606; in the data active = inhibition above about 50%
XiGFP reactiv: activators of X-chromosome reactivation in mouse fibroblasts | XiGFP mouse fibroblasts, % GFP-positive cells imaging, 3 d; cells co-treated with 5-aza-dC sensitizer; scaled so ellipticine positive control = 100% | activation, % at 7.58 µM | hit rate 0.055% among 360,000;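 active = mean normalized replicate activation at least 10% and every replicate at or above 10%; inconclusive = only one of the two criteria met; inactive = mean below 10% and not all replicates reach 10%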;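 note: 0% = median of on-plate neutral control wells and 100% = ellipticine 6 µM median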
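Schedule: 3 d treatment, 15 min room-temperature fixation; system: 68-5-11 XiGFP fibroblast line; buffer or medium: DMEM plus 5-aza-dC sensitizer; control set: ellipticine 6 µM positive control; compound: one concentration, pinned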
EWS-Fli block: blocks EWS/Fli oncoprotein-driven transcription | A673 NR0B1-luciferase reporter, viability-normalised | inhibition, % at 12.6 µM | hit rate 0.67% among 350,000 | AID 651661;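 active = mean inhibition of at least 50% after viability correction, with every replicate also passing that limit; inconclusive = mean reaches 50% but only one of two replicates passes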;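 note: firefly luciferase signal divided by Alamar Blue viability fluorescence both relative to DMSO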
DNA binding: small molecule DNA binding by fluorescence polarization | salmon sperm DNA acridine orange fluorescence polarization | AID 720586 | hit rate 2% among 640 | shares compounds with EWS-Fli block | AC35, µM (doses to about 68 µM), for inactives: at the top dose activity change, negative = DNA binding;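 active = fitted curve reaches a 35% signal fall AC35 below twice the sample's top valid tested dose, actives reach about 48 µM in these data; inactive = the rest, including activity in the rising direction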;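 note: lower polarization ratio signals compound binding to DNA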
Active calls of the source: *; u = inconclusive; x = not tested or not shown.

SMILES | TROY signal inh | FN deposition inh | LGR2 antag | TWEAK Fn14 block | XiGFP reactiv | EWS-Fli block | DNA binding
OC[C@H]1[C@@H](c2ccc(C#CC3CCCC3)cc2)[C@@H]2CN(CCC(F)(F)F)CCCCN12 | x | x | 7.2 | x | 0.4 | 51.6* | -8.6%
C=CCN1C(=O)[C@]2(CCS(=O)(=O)c3ccccc3)N=C(c3ccc(OCCCO)cc3)O[C@@H]2c2ccccc21 | x | x | x | x | x | -7.6 | x
Nc1ccc(-c2cc3ccccc3c(=O)o2)cc1 | -3.3 | -2.9 | -12.8 | 49.5 | 0.2 | 64.4* | -24.2%
c1ccc(Nc2nnc(-c3ccc4c(c3)OCO4)o2)cc1 | x | -3.5 | 91.7* | x | 0.2 | 78.9* | 3.0%
COC(=O)C[C@H]1C=C[C@@H](NC(=O)Nc2ccc(C(F)(F)F)cc2)[C@H](CO)O1 | x | 1.5 | 9.2 | x | 0.9 | 67.1* | -3.5%
COc1cccc(-c2ccc([C@@H]3[C@@H](CO)N4C(=O)CN(C(=O)C5CCOCC5)C[C@@H]34)cc2)c1 | x | x | 3.5 | x | 0.3 | 0.5 | x
CCNC(=O)C[C@H]1CC[C@H](NC(=O)NC2CCCCC2)[C@@H](CO)O1 | x | -2.9 | 7.7 | x | -0.3 | -1.6 | x
Cc1csc(NC(=O)CSc2nsc(SCC(=O)Nc3nc(C)cs3)c2C#N)n1 | 56.9* | x | x | 46.8 | x | x | x
CN(CCCS(=O)(=O)[O-])c1ccc(/C=C/c2ccc3ccccc3[n+]2C)cc1 | 1.9 | -0.7 | -0.9 | -9.0 | 0.0 | -6.1 | x
CN1CCN(S(=O)(=O)c2ccc(Sc3nnnn3-c3ccccc3)c([N+](=O)[O-])c2)CC1 | 40.2 | -5.5 | x | 100.1* | 0.2 | -9.5 | x
CCc1ccc(C2=NN(CCC(=O)NC(C)c3ccc4c(c3)OCCO4)C(=O)CC2)cc1 (stereo unspecified) | 5.9 | -1.0 | 1.3 | -6.2 | x | 3.2 | x
COc1ccc(S(=O)(=O)Nc2ccc3c(c2)C(=O)N([C@H](C)CO)C[C@@H](C)[C@@H](CN(C)CC2CCCCC2)OCCCC[C@H](C)O3)cc1 | x | x | 2.8 | x | 0.1 | 55.8* | -11.6%
O=C(COc1ccccc1)Nc1cccc(-c2nn[nH]n2)c1 | -25.7 | x | 5.0 | -7.5 | 0.0 | 6.4 | x
Cc1ccc2nc(-c3ccccc3)nn2c1 | 61.6* | 3.5 | 86.3* | 94.2* | 0.2 | 71.8* | -12.2%
CCCCCCCCCCCCCCCCn1cc[n+](C)c1 | 42.4 | 33.9* | x | 78.0* | 0.3 | 73.4* | -16.9%
COc1ccc(/C=C(/C(=O)c2cccs2)N2C=CC=CC2=C(C#N)C#N)cc1 | 39.7 | 15.2 | x | 33.9 | 2.1 | 79.1* | 2.3%
S=c1[nH]cnc2scc(-c3ccc(Cl)cc3)c12 | 67.7* | -14.8 | 8.5 | 26.2 | 0.2 | 21.5 | x
C/C=C/c1cnc2c(c1)C(=O)N([C@@H](C)CO)C[C@H](C)[C@@H](CN(C)S(=O)(=O)c1cn(C)cn1)O2 | x | x | -3.4 | x | -0.3 | 0.1 | x
N#CC1=C(N)N2C(=C(C#N)C1c1cccc(Br)c1)Nc1ccccc12 (stereo unspecified) | 72.5* | 7.3 | 26.2 | 94.3* | -0.1 | 36.0 | x
CN(c1ccc(NC(=O)CCc2c[nH]c3ccccc23)cc1)c1ccccn1 | x | -10.5 | -5.8 | x | 0.1 | 59.4* | -6.5%
C[C@H]1CN([C@@H](C)CO)C(=O)c2cc(NC(=O)Cn3cnnn3)ccc2O[C@@H]1CN(C)C(=O)Nc1cccc2ccccc12 | x | x | 15.2 | x | 0.2 | -4.8 | x
Cc1cc(C)c(S(=O)(=O)c2ccc(Cl)cc2)c(Cl)n1 | -5.4 | -1.0 | 6.0 | -4.8 | 0.0 | 4.0 | x
O=C(c1cccnc1)N1CC2(C1)[C@H](c1ccccc1)[C@@H](CO)N2C(=O)CC1CC1 | x | -13.9 | -7.0 | x | 0.0 | -0.7 | x
Brc1ccc(-c2cn3nc4c(nc3n2)CCCC4)cc1 | -3.6 | x | x | -15.6 | x | x | x
COC(=O)c1cccc(NC(=O)NC(=O)c2ccc(Cl)cc2)c1 | -31.4 | 11.5 | -6.1 | -12.2 | 0.0 | 86.7* | -7.3%
SMILES | TROY signal inh | FN deposition inh | LGR2 antag | TWEAK Fn14 block | XiGFP reactiv | EWS-Fli block | DNA binding
C[C@@H]1CN([C@@H](C)CO)C(=O)c2c(c3ccccc3n2C)-c2ccccc2CO[C@H]1CN(C)C(=O)Nc1cccc(C(F)(F)F)c1 | x | 5.7 | x | x | -0.9 | x | x
COc1ccccc1-c1cn(CC[C@@H]2CC[C@H](NC(=O)C3CCOCC3)[C@H](CO)O2)nn1 | x | x | -2.0 | x | -0.2 | 1.5 | x
CN1C(=O)C2C(C1=O)C1C=C(CCCO)C2C(c2ccc(CN3CCCC3)cc2)N1Cc1sc2ccccc2c1Cl (stereo unspecified) | x | x | x | x | x | 0.2 | x
C[C@H]1CN([C@@H](C)CO)C(=O)Cc2cc(NC(=O)CCCCCC(=O)Nc3ccccc3N)ccc2O[C@H]1CN(C)Cc1ccc(Cl)c(Cl)c1 | x | x | -4.8 | x | 0.3 | 50.5* | -6.7%
COc1ccc(-c2cnc3c(c2)C(=O)N([C@H](C)CO)C[C@H](C)[C@H](CN(C)C(=O)NC2CCCC2)O3)cc1 | x | 5.8 | 7.2 | x | -0.2 | -3.3 | x
C[C@@H]1CN([C@H](C)CO)C(=O)Cc2cc(NC(=O)CCCCCC(=O)Nc3ccccc3N)ccc2O[C@@H]1CN(C)CC1CCCCC1 | x | -18.8 | -7.1 | x | 0.8 | 60.5* | 2.3%
COc1ccc(OC)c(NC(=O)CSc2ncccn2)c1 | -19.5 | 22.0 | x | -0.3 | x | x | x
C[C@@H](O)C#Cc1ccc([C@H]2[C@@H](CO)N3CCCCN(S(=O)(=O)c4ccccc4)C[C@H]23)cc1 | x | x | 11.5 | x | 0.0 | 2.5 | x
N/C(=N\OC(=O)c1cccc(F)c1)c1ccccc1 | -60.4 | 4.9 | 7.1 | -11.0 | x | x | x
CC1OC(Nc2cccc3ccccc23)C(O)C(O)C1O (stereo unspecified) | 28.2 | x | x | 92.0* | x | x | x
O=C(CCCN1C(=O)/C(=C/c2ccccc2Cl)SC1=S)NNC(=O)c1ccc(Cl)cc1 | 66.3* | -2.2 | 6.4 | 53.3* | -0.2 | 73.5* | 5.1%
O=C(Cc1ccccn1)N[C@@H]1CC[C@H](CCn2cc(-c3ccc(F)cc3)nn2)O[C@H]1CO | x | 0.7 | 15.4 | x | -0.1 | x | x
O=C(O)c1cc(-c2ccc(-c3c(-c4ccc5c(c4)OCO5)noc3-c3ccsc3)cc2)nc2ccccc12 | 39.3 | -14.6 | -78.4 | 56.7* | 0.0 | -100.8 | x
CC(C)N1C/C(=C/c2cccnc2)C(=O)/C(=C/c2cccnc2)C1 | -9.0 | 6.7 | 23.5 | -10.9 | 3.4 | 69.5* | -10.9%
C[C@@H]1CN([C@@H](C)CO)S(=O)(=O)c2ccc(C#Cc3ccncc3)cc2O[C@H]1CN(C)C(=O)C1CCOCC1 | x | x | -5.9 | x | 0.0 | 70.0* | 1.0%
Cc1ccc(S(=O)(=O)Nc2ccc3c(c2)C(=O)N([C@@H](C)CO)C[C@H](C)[C@@H](CN(C)C(=O)NC(C)C)O3)cc1 | x | x | -13.8 | x | -1.1 | -1.7 | x

Source: PubChem BioAssay
